# Source: ChEMBL document CHEMBL1132614, “Novel inhibitors of carboxypeptidase G2 (CPG2): potential use in antibody-directed enzyme prodrug therapy” (J Med Chem, 1999)
# pIC50: −log10 of the molar value.
# Legend:
# LS174T [1] = assay: The compound was evaluated for the cytotoxicity towards LS174T cells.; type: functional, cell-based; settings: Homo sapiens
# Procedure, shortened: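 LS174T human colon adenocarcinoma cells (CEA-expressing) exposed to graded inhibitor, 0.01–500 μM in medium, for 1 h at 37 °C. Cells were washed once, grown a further 6 days, and survival was read by SRB assay to give IC50.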
# LS174T [2] = assay: Cytotoxicity in conjugate with F(ab')2-A5B7-CPG2 and 2-(4-Methoxy-phenylsulphanylcarbonylamino)-pentanedioic acid at a concentration of 50 uM against LS174T cells.; type: functional, cell-based; settings: Homo sapiens
# Procedure, shortened: (§1)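 LS174T human colon adenocarcinoma cells (CEA-expressing) were exposed to F(ab')2-A5B7-CPG2 conjugate (3.32 μg/mL, 0.505 U/mL) for 1 h at 37 °C and washed twice to remove unbound conjugate. They were then exposed for 1 h at 37 °C to graded prodrug plus the stated fixed CPG2 inhibitor level (25 or 50 μM). After a wash, cells grew 6 days; survival was measured by SRB assay.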
# LS174T [3] = assay: The compound was evaluated for the cytotoxicity in conjugate with F(ab')2-A5B7-CPG2 against LS174T cells.; type: functional, cell-based; settings: Homo sapiens
# Procedure, shortened: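 They then received graded prodrug (0.01–500 μM in medium) for 1 h at 37 °C to generate the phenol mustard in situ. After a wash and a further 6 days, survival was measured by SRB assay.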
# LS174T [4] = assay: Cytotoxicity in conjugate with F(ab')2-A5B7-CPG2 and 2-(4-Methoxy-phenylsulphanylcarbonylamino)-pentanedioic acid at a concentration of 25 uM against LS174T cells.; type: functional, cell-based; settings: Homo sapiens; procedure, shortened: as §1
# LS174T [5] = assay: Cytotoxicity in conjugate with 2-(4-Methoxy-phenylsulphanylcarbonylamino)-pentanedioic acid at a concentration of 50 micuM against LS174T cells.; type: functional, cell-based; settings: Homo sapiens
# LS174T [6] = assay: The compound was evaluated for the cytotoxicity with the compound alone against LS174T cells.; type: functional, cell-based; settings: Homo sapiens
# Procedure, shortened: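 LS174T cells were exposed to graded compound alone (0.01–500 μM in medium) for 1 h at 37 °C, with no conjugate. Cells were washed once with medium and cultured a further 6 days. Survival was measured by sulforhodamine B (SRB) assay.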
# [7] = The compound was evaluated for the apparent Vmax through Lineweaver-Burke Plot of MTX turnover by CPG2 at a concentration of 0.5 (uM).; type: ADME
# Procedure, shortened: (§2)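 CPG2 (10 μL of 28.66 μg/mL stock) in a 1-mL cuvette; reaction started with 990 μL methotrexate (3.077–70 μM) alone or with inhibitor at fixed 0.5 or 1.0 μM (final). Buffer was 0.1 M Tris-HCl pH 7.3, 0.1 mM ZnCl2, 37 °C. A320 decrease over 0–60 s gave initial velocities; apparent Vmax came from Lineweaver–Burk plots.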
# [8] = The compound was evaluated for the apparent Vmax through Lineweaver-Burke Plots of MTX turnover by CPG2 at a concentration of 1 (uM).; type: ADME; procedure, shortened: as §2
# [9] = The compound was evaluated for the apparent Vmax through Lineweaver-Burke Plots of MTX turnover by CPG2 at a concentration of 0 (uM).; type: ADME; procedure, shortened: as §2
compound,measurement,setting,value
Nc1cccc(SC(=O)NC(CCC(=O)O)C(=O)O)c1 (stereo not given),pIC50,LS174T [1],< 3.30
COc1ccc(SC(=O)N[C@@H](CCC(=O)O)C(=O)O)cc1,pIC50,LS174T [1],< 3.30
Cc1cccc(SC(=O)NC(CCC(=O)O)C(=O)O)c1 (stereo not given),pIC50,LS174T [1],< 3.30
COc1cccc(SC(=O)NC(CCC(=O)O)C(=O)O)c1 (stereo not given),pIC50,LS174T [1],< 3.30
O=C(O)CCC(NC(=O)Oc1ccc(N(CCCl)CCCl)cc1)C(=O)O (stereo not given),pIC50,LS174T [2],4.79
same,pIC50,LS174T [3],6.10
same,pIC50,LS174T [4],5.48
same,pIC50,LS174T [5],4.62
same,pIC50,LS174T [6],4.63
COc1ccc(SC(=O)N[C@H](CCC(=O)O)C(=O)O)cc1,pIC50,LS174T [1],< 3.30
same,Vmax,[7],47.7 µM/min
same,Vmax,[8],42.3 µM/min
same,Vmax,[9],80 µM/min
Nc1ccc(SC(=O)NC(CCC(=O)O)C(=O)O)cc1 (stereo not given),pIC50,LS174T [1],3.38
Cc1ccc(SC(=O)NC(CCC(=O)O)C(=O)O)cc1 (stereo not given),pIC50,LS174T [1],< 3.30
